An excerpt weighted towards active compounds, which were near 2.2% of everything screened.
Mcl-1 Bim block – inhibitors of Bim peptide binding to Mcl-1, primary screen, biochemical, bead-based flow cytometry, multiplex; Induced myeloid leukemia cell differentiation protein Mcl-1 (Homo sapiens), Q07820; Bim peptide-Mcl-1 binding; inhibition, % at 10 µM; 0.1% of 190,000 active; in the data active means inhibition above about 40%
Mcl1-Noxa inh – Mcl-1/Noxa binding inhibitors, primary screen, biochemical, TR-FRET, 1536-well. TR-FRET Mcl-1/Noxa peptide binding, 2 h. inhibition, % at 21.7 µM. 1.5% of 220,000 active;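 active means compounds that cut the protein-peptide binding signal by more than 50% relative to plate controls in a single-dose test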;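 further: His-tagged Mcl-1 with rhodamine Noxa BH3 peptide and terbium anti-His antibody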
RBBP9 inhibitor – human RBBP9 inhibitors, primary screen, biochemical, fluorescence polarization, FP-Rh probe, HTS; Serine hydrolase RBBP9 (Homo sapiens), O75884; recombinant RBBP9; inhibition, % at 7.94 µM; 0.2% of 220,000 active;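 active means inhibition above the campaign mean of all tested compounds plus 3 SD, cut at about 14% in these data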
Target sequence (O75884 whole entry, looked up): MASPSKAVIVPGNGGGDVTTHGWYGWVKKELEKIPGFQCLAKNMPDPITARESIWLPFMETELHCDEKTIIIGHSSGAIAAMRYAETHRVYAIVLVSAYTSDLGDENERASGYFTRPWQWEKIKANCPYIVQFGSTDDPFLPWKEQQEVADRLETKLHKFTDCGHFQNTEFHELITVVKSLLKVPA
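Test system: recombinant human RBBP9; Timing: 30 min then 45 min, 25 °C; Detection: fluorescence polarization; Control set: RBBP9 with DMSO as uninhibited control, no-protein wells as full inhibition; Compound dosing: one concentration, 7.94 µM nominal, 0.794% DMSO; Probe or stimulus: FP-Rh activity-based probe, 375 nM before mixing.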
Mcl1-Bid inh – Mcl-1/Bid binding inhibitors, primary screen, biochemical, TR-FRET, 1536-well; 0.97% of 220,000 active; AID 1021, 2008; TR-FRET Mcl-1/Bid-Dy647 peptide binding; inhibition, % at 21.7 µM; Induced myeloid leukemia cell differentiation protein Mcl-1 (Homo sapiens), Q07820;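 active means compounds that cut the binding signal by more than half at the single screening dose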;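 further: His-tagged Mcl-1 with europium anti-His antibody binding Bid BH3 peptide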
EBV gp42 inh – Epstein-Barr virus gp42 inhibitors, primary screen, biochemical, uHTS, fluorescence polarization | Glycoprotein 42 (Epstein-Barr virus (strain AG876)), Q1HVG2 | Fluorescence polarization binding assay, mP read-out | inhibition, % (tested at 21.74 µM) | 0.42% of 220,000 active; in the data active means inhibition above about 50%
Target sequence (Q1HVG2 whole entry, looked up): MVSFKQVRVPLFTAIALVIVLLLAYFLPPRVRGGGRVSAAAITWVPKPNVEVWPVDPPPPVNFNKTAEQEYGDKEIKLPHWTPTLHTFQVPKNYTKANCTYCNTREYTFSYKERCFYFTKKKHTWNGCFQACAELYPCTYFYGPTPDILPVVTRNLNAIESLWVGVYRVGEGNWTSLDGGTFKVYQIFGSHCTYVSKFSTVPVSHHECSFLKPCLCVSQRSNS
MCL1 BIM primary – inhibitors of MCL1 binding to BIM-BH3, primary screen, biochemical, fluorescence polarization | AID 2057, 2009 | GST-MCL1 / FITC-Bim-BH3 fluorescence polarization | Induced myeloid leukemia cell differentiation protein Mcl-1 (Homo sapiens), Q07820 | inhibition, % at 10.9 µM | 0.68% of 320,000 active;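 active means inhibition above the mean inhibition of all tested compounds plus 3 SD, set per campaign, cut at about 40% in these data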;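 further: higher means more loss of mP so more displacement of Bim peptide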
Of the large screens only hits and unclear results are named; the others gave an inactive call.

Cc1cc(C)cc(N=Cc2[nH]c3ccc(Br)c(Cl)c3c2O)c1	Mcl1-Noxa inh 52
CCOCCCNC(=O)c1ccc(Cn2c(=S)[nH]c3c([nH]c4ccc(OC)cc43)c2=O)cc1	Mcl1-Noxa inh 56
COc1cc2cc3c(N)c(C(=O)NCc4ccco4)sc3nc2cc1OC	Mcl1-Noxa inh 56.5
CN1C(=S)N(c2cccnc2)C(=O)/C1=C\c1ccc(N(C)C)cc1	Mcl1-Bid inh 83.3 (no result: MCL1 BIM primary)
COc1ccccc1OCC(=O)NCCCN1CCOCC1	none (no result: Mcl-1 Bim block, Mcl1-Noxa inh, RBBP9 inhibitor, Mcl1-Bid inh, EBV gp42 inh)
CC(=O)Nc1sc2c(c1C(N)=O)CCCC2	none
Cc1ccc(OCC(=O)Nc2ccc3c(c2)C(=O)N(CCC(=O)O)C3=O)cc1	none (no result: Mcl-1 Bim block, Mcl1-Noxa inh, RBBP9 inhibitor, Mcl1-Bid inh, EBV gp42 inh)
COc1ccc(N/C=C2\CCOC2=O)cc1	none
COCCNC(=O)CCCCCn1c(=S)[nH]c2ccccc2c1=O	none
Cc1ccc(-n2nc3c(c2NC(=O)c2cccs2)CS(=O)(=O)C3)cc1C	none (no result: Mcl-1 Bim block, Mcl1-Noxa inh, RBBP9 inhibitor, Mcl1-Bid inh, EBV gp42 inh)
COc1cccc(/C=N/NC(=O)C(=O)N/N=C/c2cccc(OC)c2O)c1O	Mcl1-Noxa inh 59 (no result: MCL1 BIM primary)
COc1ccc(C)cc1S(=O)(=O)N(C)CC(=O)NCc1ccco1	Mcl1-Bid inh 94.4
CC(CCC(=O)Nc1nncs1)C(=O)O (configuration not stated)	Mcl1-Bid inh 86
COc1nc(C)nc(NC(=O)NS(=O)(=O)c2ccc(C)cc2)n1	Mcl1-Noxa inh 65
COc1cc2[nH]c(=S)nc(NCCc3ccc(C)cc3)c2cc1OC	none (no result: MCL1 BIM primary)
CN(C)S(=O)(=O)c1cccc(N2C(=O)CC3(CCCCC3)CC2=O)c1	none
COc1ccc(N)c2c1C(=O)c1ccccc1C2=O	none
CCO[C@@H]1OC(C(=O)N2CCN(C)CC2)=C[C@H](C(C)(C)C)[C@H]1CCCO	none
C[C@@H]1NS(=O)(=O)[C@H]2C[C@@H]3C=C[C@]2(O3)[C@H]1OC(=O)Nc1ccc(C(F)(F)F)cc1[N+](=O)[O-]	none (no result: Mcl-1 Bim block, Mcl1-Noxa inh, RBBP9 inhibitor, Mcl1-Bid inh, EBV gp42 inh)
COc1cc(CN2CCC(C(=O)N3CCC(C)CC3)CC2)cc(Br)c1O	none
CCCCCCc1cc2cc(S(=O)(=O)c3ccc(Cl)cc3)c(=O)oc2cc1O	none
O=C1NC(=O)/C(=C/c2ccc(-c3cc(C(=O)O)ccc3Cl)o2)S1	MCL1 BIM primary 42 (no result: Mcl-1 Bim block, Mcl1-Noxa inh, RBBP9 inhibitor, Mcl1-Bid inh, EBV gp42 inh)
CCCN(CCC)C(C(=O)Nc1cccc(OC)c1)c1ccccc1 (configuration not stated)	Mcl1-Bid inh 95
CC[C@H](C)NC(=O)c1ccc(Cn2c(=S)[nH]c3c([nH]c4ccc(OC)cc43)c2=O)cc1	Mcl1-Noxa inh 76
O=c1cc(-c2ccc(O)cc2)oc2c1ccc1ccccc12	none (no result: Mcl-1 Bim block, Mcl1-Noxa inh, RBBP9 inhibitor, Mcl1-Bid inh, EBV gp42 inh)
COc1cc2cc3c(N)c(C(=O)Nc4sc(C)c(C)c4C#N)sc3nc2cc1OC	Mcl1-Noxa inh 98.1, Mcl1-Bid inh 66.4
Cc1ccc(S(=O)(=O)N2CCC(C(=O)NCCCN3CCOCC3)CC2)cc1C	none (no result: Mcl-1 Bim block, Mcl1-Noxa inh, RBBP9 inhibitor, Mcl1-Bid inh, EBV gp42 inh)
O=Cc1[nH]c2ccccc2c1N(C(=O)CCl)c1ccc([N+](=O)[O-])cc1	Mcl1-Noxa inh 92 (no result: Mcl-1 Bim block)
COc1ccc(Cc2nnc(SCC(=O)c3ccc4c(c3)NC(=O)CO4)o2)cc1	none (no result: Mcl-1 Bim block, Mcl1-Noxa inh, RBBP9 inhibitor, Mcl1-Bid inh, EBV gp42 inh)
Cc1ccnc(N/C=C(\C#N)c2nc(-c3cccc(Br)c3)cs2)c1	Mcl1-Noxa inh 61, Mcl1-Bid inh 73
Cc1nc(CSc2nc3[nH]ncc3c(=O)n2-c2ccccc2)cs1	Mcl1-Bid inh 83.6
C[C@H]1CN=C(N(C)C)N1CCCCc1ccccc1	none (no result: Mcl-1 Bim block, Mcl1-Noxa inh, RBBP9 inhibitor, Mcl1-Bid inh, EBV gp42 inh)
COc1ccc(CCNc2ncnc3c2[nH]c2cc(OC)c(OC)cc23)cc1OC	Mcl1-Noxa inh 65.7 (no result: Mcl-1 Bim block)
CCC(C)OC(=O)C1=C(C)NC2=C(C(=O)C(C(=O)OC)C(C)C2)C1c1ccc(N(C)C)cc1 (configuration not stated)	Mcl1-Noxa inh 60
COc1ccc(Cl)cc1NC(=O)C1CCCN(S(C)(=O)=O)C1 (configuration not stated)	none (no result: Mcl-1 Bim block, Mcl1-Noxa inh, RBBP9 inhibitor, Mcl1-Bid inh, EBV gp42 inh)
O=C(NCc1ccccc1)C(c1cccnc1)N(C(=O)c1csnn1)c1ccccc1 (configuration not stated)	none (no result: Mcl-1 Bim block, Mcl1-Noxa inh, RBBP9 inhibitor, Mcl1-Bid inh, EBV gp42 inh)
CC(C)(C)N1CC(c2nc3ccccc3n2CCOc2ccccc2)CC1=O (configuration not stated)	EBV gp42 inh 67

Source: PubChem BioAssay
